Measured values from ChEMBL document CHEMBL3872252, “New bithiazolyl hydrazones: Novel synthesis, characterization and antitubercular evaluation” (Bioorg Med Chem Lett, 2017).
Converted amounts (≈) assume the structure as drawn.

Experiments:
[1] = Antitubercular activity against Mycobacterium tuberculosis H37Ra ATCC 25177 dormant stage infected in human THP1 cells measured on day 12 by nitrate reductase assay; type: functional, THP-1; conditions: ATCC 25177, 288 h
[2] = tested on: Staphylococcus aureus; test: Growth inhibition of Staphylococcus aureus at 30 ug/ml; type: functional; conditions: read-out: GI
[3] = tested on: Bacillus subtilis; test: Growth inhibition of Bacillus subtilis at 3 ug/ml; type: functional; conditions: read-out: GI
In short: (§1)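 Screened against Gram-negative E. coli and P. aeruginosa and Gram-positive S. aureus and B. subtilis. Compound was tested at 3 µg/ml, and the read-out is percent growth inhibition.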

[4] = Cytotoxicity against human THP1 cells by MTT assay; type: toxicity, cell-based, THP-1; conditions: for GI50: THP1 cells; for GI90: thp-1
[5] = tested on: Pseudomonas aeruginosa; test: Growth inhibition of Pseudomonas aeruginosa at 10 ug/ml; type: functional; conditions: read-out: GI
[6] = tested on: Escherichia coli; test: Growth inhibition of Escherichia coli at 3 ug/ml; type: functional; conditions: read-out: GI; in short: as §1
[7] = tested on: Bacillus subtilis; test: Growth inhibition of Bacillus subtilis at 30 ug/ml; type: functional; conditions: read-out: GI
[8] = Selectivity index, ratio of GI50 for human MCF7 cells to MIC90 for Mycobacterium bovis BCG ATCC 35743 dormant stage; type: toxicity, cell-based; conditions: read-out: Selectivity Index
In short: (§2)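 Cytotoxicity was measured on human MCF-7, HCT116 and THP-1 cells by MTT assay, with paclitaxel as reference. The selectivity index is GI50 for the given cell line divided by MIC90 for the given mycobacterial strain and stage.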

[9] = Selectivity index, ratio of GI50 for human THP1 cells to MIC90 for Mycobacterium tuberculosis H37Ra ATCC 25177 active stage; type: toxicity, cell-based, THP-1; conditions: read-out: Selectivity Index
In short: (§3)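 Cytotoxicity was measured on human MCF-7, HCT116 and THP-1 cells by MTT assay, with paclitaxel as reference. GI50 is the concentration inhibiting 50% of cell growth. The selectivity index is GI50 for the given cell line divided by MIC90 for the given mycobacterial strain and stage.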

[10] = tested on: Staphylococcus aureus; test: Growth inhibition of Staphylococcus aureus at 10 ug/ml; type: functional; conditions: read-out: GI
[11] = Selectivity index, ratio of GI50 for human MCF7 cells to MIC90 for Mycobacterium tuberculosis H37Ra ATCC 25177 active stage; type: toxicity, cell-based; conditions: read-out: Selectivity Index; in short: as §3
[12] = Selectivity index, ratio of GI50 for human MCF7 cells to MIC90 for Mycobacterium bovis BCG ATCC 35743 active stage; type: toxicity, cell-based; conditions: read-out: Selectivity Index; in short: as §3
[13] = tested on: Escherichia coli; test: Growth inhibition of Escherichia coli at 10 ug/ml; type: functional; conditions: read-out: GI
[14] = Cytotoxicity against human MCF7 cells by MTT assay; type: toxicity, cell-based; conditions: for GI50: MCF7 cells; for GI90: mcf7
[15] = Selectivity index, ratio of GI50 for human THP1 cells to MIC90 for Mycobacterium bovis BCG ATCC 35743 dormant stage; type: toxicity, cell-based, THP-1; conditions: read-out: Selectivity Index; in short: as §2
[16] = Antitubercular activity against Mycobacterium tuberculosis H37Ra ATCC 25177 active stage measured on day 8 by XTT reduction menadione based two-fold dilution assay; type: functional; conditions: ATCC 25177, 192 h
In short: (§4)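 M. tuberculosis H37Ra ATCC 25177 was exposed to 0.7–100 μg/mL in two-fold steps (0.7, 1.5, 3.1 … 100). Active stage was read after 8 days and dormant stage after 12 days of incubation. Inhibition was read by XTT reduction menadione assay (XRMA), absorbance 470 nm. MIC90 is the concentration giving ≥90% inhibition (µg/mL).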

[17] = Cytotoxicity against human HCT116 cells by MTT assay; type: toxicity, cell-based, HCT-116; conditions: for GI50: HCT116 cells; for GI90: hct-116
[18] = tested on: Pseudomonas aeruginosa; test: Growth inhibition of Pseudomonas aeruginosa at 3 ug/ml; type: functional; conditions: read-out: GI; in short: as §1
[19] = Antitubercular activity against Mycobacterium tuberculosis H37Ra ATCC 25177 active stage infected in human THP1 cells measured on day 8 by nitrate reductase assay; type: functional, THP-1; conditions: ATCC 25177, 192 h
[20] = Antitubercular activity against Mycobacterium bovis BCG ATCC 35743 dormant stage measured on day 12 by nitrate reductase based two-fold dilution assay; type: functional, Mycobacterium bovis BCG str. ATCC 35743; conditions: Mycobacterium tuberculosis variant bovis BCG, ATCC 35743, 288 h
[21] = tested on: Staphylococcus aureus; test: Growth inhibition of Staphylococcus aureus at 3 ug/ml; type: functional; conditions: read-out: GI; in short: as §1
[22] = Antitubercular activity against Mycobacterium tuberculosis H37Ra ATCC 25177 dormant stage measured on day 12 by XTT reduction menadione based two-fold dilution assay; type: functional; conditions: ATCC 25177, 288 h; in short: as §4
[23] = Selectivity index, ratio of GI50 for human HCT116 cells to MIC90 for Mycobacterium tuberculosis H37Ra ATCC 25177 active stage; type: toxicity, cell-based, HCT-116; conditions: read-out: Selectivity Index; in short: as §3
[24] = Selectivity index, ratio of GI50 for human HCT116 cells to MIC90 for Mycobacterium tuberculosis H37Ra ATCC 25177 dormant stage; type: toxicity, cell-based, HCT-116; conditions: read-out: Selectivity Index; in short: as §2
[25] = Selectivity index, ratio of GI50 for human HCT116 cells to MIC90 for Mycobacterium bovis BCG ATCC 35743 dormant stage; type: toxicity, cell-based, HCT-116; conditions: read-out: Selectivity Index; in short: as §2
[26] = Antitubercular activity against Mycobacterium bovis BCG ATCC 35743 active stage measured on day 8 by nitrate reductase based two-fold dilution assay; type: functional, Mycobacterium bovis BCG str. ATCC 35743; conditions: Mycobacterium tuberculosis variant bovis BCG, ATCC 35743, 192 h
[27] = Selectivity index, ratio of GI50 for human MCF7 cells to MIC90 for Mycobacterium tuberculosis H37Ra ATCC 25177 dormant stage; type: toxicity, cell-based; conditions: read-out: Selectivity Index; in short: as §2
[28] = Selectivity index, ratio of GI50 for human THP1 cells to MIC90 for Mycobacterium bovis BCG ATCC 35743 active stage; type: toxicity, cell-based, THP-1; conditions: read-out: Selectivity Index; in short: as §3
[29] = Selectivity index, ratio of GI50 for human HCT116 cells to MIC90 for Mycobacterium bovis BCG ATCC 35743 active stage; type: toxicity, cell-based, HCT-116; conditions: read-out: Selectivity Index; in short: as §3
[30] = tested on: Bacillus subtilis; test: Growth inhibition of Bacillus subtilis at 10 ug/ml; type: functional; conditions: read-out: GI
[31] = Selectivity index, ratio of GI50 for human THP1 cells to MIC90 for Mycobacterium tuberculosis H37Ra ATCC 25177 dormant stage; type: toxicity, cell-based, THP-1; conditions: read-out: Selectivity Index; in short: as §2
[32] = tested on: Pseudomonas aeruginosa; test: Growth inhibition of Pseudomonas aeruginosa at 30 ug/ml; type: functional; conditions: read-out: GI
[33] = tested on: Escherichia coli; test: Growth inhibition of Escherichia coli at 30 ug/ml; type: functional; conditions: read-out: GI

SMILES | MIC90 [1] [µg/mL] | inhibition of growth at 30 µg/mL [2] [%] | inhibition of growth at 3 µg/mL [3] [%] | GI50 [4] [µg/mL] | GI90 [4] [µg/mL] | inhibition of growth at 10 µg/mL [5] [%] | inhibition of growth at 3 µg/mL [6] [%] | inhibition of growth at 30 µg/mL [7] [%] | selectivity ratio [8] | selectivity ratio [9] | inhibition of growth at 10 µg/mL [10] [%] | selectivity ratio [11] | selectivity ratio [12] | inhibition of growth at 10 µg/mL [13] [%] | GI50 [14] [µg/mL] | GI90 [14] [µg/mL] | selectivity ratio [15] | IC50 [16] [µg/mL] | MIC90 [16] [µg/mL] | GI50 [17] [µg/mL] | further results
C/C(=N\Nc1nc(-c2ccc(Br)cc2)cs1)c1sc(C)nc1C | 48.8 (≈ 120 µM) | 81 | 25.9 | > 100 | > 100 | 69.5 | 35.8 | 79.5 | 9 | 2 | 68.8 | 2 | 9 | 70.7 | > 100 | > 100 | 9 | 0.15 (≈ 0.368 µM) | 44.1 (≈ 108 µM) | > 100 | GI90 [17]: > 100 µg/mL; inhibition of growth at 3 µg/mL [18]: 30.5%; MIC90 [19]: 47.9 µg/mL (≈ 118 µM); IC50 [20]: 2.51 µg/mL (≈ 6.16 µM); MIC90 [20]: 10.6 µg/mL (≈ 26 µM); inhibition of growth at 3 µg/mL [21]: 31.2%; IC50 [22]: 0.66 µg/mL (≈ 1.62 µM); MIC90 [22]: 43.7 µg/mL (≈ 107 µM); selectivity ratio [23]: 2; selectivity ratio [24]: 2; selectivity ratio [25]: 9; IC50 [26]: 1.6 µg/mL (≈ 3.93 µM); MIC90 [26]: 11.4 µg/mL (≈ 28 µM); selectivity ratio [27]: 2; selectivity ratio [28]: 9; selectivity ratio [29]: 9; inhibition of growth at 10 µg/mL [30]: 66.4%; selectivity ratio [31]: 2; inhibition of growth at 30 µg/mL [32]: 82.1%; inhibition of growth at 30 µg/mL [33]: 82%
C/C(=N\Nc1nc(-c2ccc(Cl)cc2)cs1)c1sc(C)nc1C | > 100 | 66.3 | 47.1 | > 100 | > 100 | 61.6 | 54 | 63.8 | 6 | 3 | 61.7 | 3 | 6 | 63.9 | > 100 | > 100 | 6 | 11.9 (≈ 32.8 µM) | > 100 | > 100 | GI90 [17]: > 100 µg/mL; inhibition of growth at 3 µg/mL [18]: 50.9%; MIC90 [19]: > 100 µg/mL; IC50 [20]: 3.06 µg/mL (≈ 8.43 µM); MIC90 [20]: 17 µg/mL (≈ 46.7 µM); inhibition of growth at 3 µg/mL [21]: 50.9%; IC50 [22]: 9.02 µg/mL (≈ 24.9 µM); MIC90 [22]: > 100 µg/mL; selectivity ratio [23]: 3; selectivity ratio [24]: 1; selectivity ratio [25]: 6; IC50 [26]: 1.95 µg/mL (≈ 5.37 µM); MIC90 [26]: 16.1 µg/mL (≈ 44.2 µM); selectivity ratio [27]: 1; selectivity ratio [28]: 6; selectivity ratio [29]: 6; inhibition of growth at 10 µg/mL [30]: 58.9%; selectivity ratio [31]: 1; inhibition of growth at 30 µg/mL [32]: 66.9%; inhibition of growth at 30 µg/mL [33]: 68.4%
